Our source for the yeast fitness values is the RNAGym collection of RNA variant scans (doi:10.1126/science.aae0568).

Fewer inactive variants are shown than the library holds.

First the molecules themselves.
B1: tRNA (parent)
chain: GUUCCGUUGGCGUAAUGGUAACGCGUCUCCCUCCUAAGGAGAAGACUGCGGGUUCGAGUCCCGUACGGAACG

This data set covers variants of B1. The experiment in a line: yeast fitness relative to wild type (ratio to wild type); higher = fitter; tRNA-Arg(CCU), competitive growth, 37 C, YPD. Summed up: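 Gene amplicons from the start population and from each of six end populations were read by 100-nucleotide paired-end sequencing. Those end populations came from pooled Saccharomyces cerevisiae strains carrying tRNA-Arg(CCU) gene variants at the native locus, competed in YPD at 37°C for 24 hours. Fitness relative to wild type was worked out from changes in genotype frequencies. Genotypes needed ≥ 100 starting reads, and estimates < 0.5 were set to 0.5.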
On to GUUCCGUUGGCGUAAAGGUAACGCGUCUCCCUCCUAAGGAGAAGACUGCGGGUUCGAGUCCUGUACGGAACG, for which the yeast fitness is 0.918.
Next, GUUCCGUUGGCGUAAAGGUAACGCGUCUCCGUCCUAAGGAGAAGACUGCGGGUUCGAGUCCCGUCCGGAACG: 0.619.
Next, GUUCCGUUGGCGUAAAGGUAACGCGUCUCCGUCCUAAGGAGAAGACUGCGGGUUCGAGUCCCGUACGGAACG: 0.87.
As to GUUCCGUUGGCGUAAAGGUAAGGCGUCUCCCUCCUAAGGAGAAGACUACGGGUUCGAGUCCCGUACGGAACG, the yeast fitness came out at 0.994.
Next, GUUCCGUUGGCGUAAAGGUAAUGCGCCUCCCUCCUAAGGAGAAGACUGCGGGUGCGAGUCCCGUAAGGAACG: 0.58.
Next, GUUCCGUUGGCGUAAAGGUAACGCGUCUCCCUCCUAAGGAGAAGACUGCGGGUUAGAGUCCCGUACGGCACG: no more than 0.5; GUUCCGUUGGCGUAAAGGUAACGAGUCUCCCUCCUAAGGAGAGGACUGCGGGUUCGAGUCCCGUACGGAACG: no more than 0.5.
For the variant GUUCCGUUGGCGUAAAGGUAACGCGUCUCUCUCCUAAGGAGAAGGCUGCGGGUUCGAGUCCCGUACGGAACG, the yeast fitness was no more than 0.5.
Consider GUUCCGUUGGCGUAAAGGUAACGCGUCUCCCUCCUAAGGAGAAGAGUGCGGGUUCGGGUCACGUACGGAACG, for which the yeast fitness is no more than 0.5.
The same measure for GUUCCGUUGGCGUAAAGGUAACGAGUCUCCCUCCUAAGGAGAGGACUGCGGGUUCGAGUCCCGUACGAAACG: no more than 0.5.
Next, GUUCCGUUGGCGUAAAGAUAACGCGUCUCCUUCCUAAGGAGAAGACUGCGGGUUCGAGUCCCGUACGGAACG: no more than 0.5; GUUCCGUUGGCGUAAAGGUAACGUGUCUCGCUCCAAAGGAGAAGACUGCGGGUUCGAGUCCCGUACGGAACG: 0.539.
The same measure for GUUCCGUUGGCGUAAAGGUAACGGGUCUCCCUCCUAAGGAGAAGACUGCGGGUUCGAGUAGCGUACGGAACG: no more than 0.5; for GUUCCGUUGGCGUAAAGGUAACGGGUCUCCCUCCUAAGGAGAAGACUGCGGGUUCGAGUCCCGUACGGAACG: 0.528; for GUUCCGUUGGCGUAAAGGUAACGCGUCUCUCUCCUAAGGAGAAGACUGCGGGUUCGUGUCCCGUACGGAACG: no more than 0.5.
For the variant GUUCCGUUGGCGUAAAGAUAACGCGUCUCCCUCCUAAGGAGAAGACUGCGGGUUCAAGUCCCGUACCGAACG, the yeast fitness is no more than 0.5.
The same measure for GUUCCGUUGGCGUAAAGGUAACGCGUCUCCCUCCUAAGGAGAGGCCUGCGGGUUCGAGUCCCGUACGGAACG: no more than 0.5; for GUUCCGUUGGCGUAAAGGUAACGCGUCUCCCUCCUAAGGAGAAGACUGCGGGUUUGCGUCCCGUACGGAACG: no more than 0.5; for GUUCCGUUGGCGUAAAGGUAACGCGUCUCCCUCUUAAGGAGAAGACUGCGGGUUCGAGUCCCGUACGGAUCG: no more than 0.5.
The same measure for GUUCCGUUGGCGUAAAGGUAACGAGUCUCGCUCUUAAGGAGAAGACUGCGGGUUCCAGUCCCGUACGGAACG: 0.634; for GUUCCGUUGGCGUAAAGGUAACGCGUCUGCCUCCUAAGGAGAAGACUGCGGGUUCGAGUCCCGUACGGAACG: 0.669; for GUUCCGUUGGCGUAAAGGUAACGCGUCUGCCACCUGAGGAGAAGACUGUGAGUUCGAGUCCCGUACGGAACG: no more than 0.5.
For the variant GUUCCGUUGGCGUAAAGAUAACGCGUCUCCUUCCUAAGGAGAAGACUGCGGGUUCGAGUCCCGUGCGGAACG, the yeast fitness amounted to 0.548.
Next, GUUCCGUUGGCGUAAAGGUAACGCGUCUCCCUCCUAAGGAGAAGCCUGCGGGUUCGAGUCCCGUACGGAACG: 0.994; GUUCCGUUGGCGUAAAGGUAACGCGUCUCCGUCCUAAGGAGAAGACUGCGGGUUCGAGUCCCGUUCGGAGCG: no more than 0.5; GUUCCGUUGGCGUAAAGGUAACGCGUCUCCCUCCUAAGGAGAAGAGUGCGGGUUCGAGUCCCGUACGGAGCG: 0.604.
With GUUCCGUUGGCGUAAAGGUAACGCGUCUCCAUCCUAAGGCGAAGACUGCGGCUUCGAGUCCCGUACGGAACG, the yeast fitness is no more than 0.5.
Turning to GUUCCGUUGGCGUAAAGGUAACGCGUCUCGCUCCUAAGGAGAAGACUGCAGGUUCGAGUACCGUACGGAACG, the yeast fitness stood at 0.547.
Regarding GUUCCGUUGGCGUAAAGGUAACGUGUCUCCCUUCUUAGGUGAAGACUGCGGGUUCCGGUCCCGUACGGCACG, the yeast fitness is no more than 0.5.
Next, GUUCCGUUGGCGUAAAGGUAACGCGUCUCCAUCGUAAGGAGAAGACUGCGGGUUCGAGUUCCGUACGUAACG: no more than 0.5; GUUCCGUUGGCGUAAAAGUAAGGCGUCUCCCUCCUAAGGAGAAGACUGCGGGUUCGAGUCUCGUACGCAACG: 0.659; GUUCCGUUGGCGUAAAGGUAAGGCGUCUCCCUCCUAAGGAGAAGACUGCGGGUUCGAGUCCCGUACGGUACG: 0.791.
Next, GUUCCGUUGGCGUAAAGGUAAACCGUCUCCCUCUUGAGGUGAAGACUGCGGGUUCGAGUCCCGUACGGAACG: no more than 0.5; GUUCCGUUGGCGUAAAGGUAACGCGUCUCCCUCCUAAGGAGAAGACUGCGGGUUCGAGUCCCGUAUGGAACG: 0.897; GUUCCGUUGGCGUAAAGGUAACGGGUCUCCCUCCUAAGGAGAAGACUGCGGGUUCAAGUCCCGUACGGAACG: no more than 0.5.
Turning to GUUCCGUUGGCGUAAAGGUAACGCGUCUCCAUCCUAAGGCGAAGACUGCGGGUUCGAGUCCCGUACGGAACG, the yeast fitness was no more than 0.5.
Next, GUUCCGUUGGCGUAAACGUAACGCGUCUCCCUCCUAAGGAGAUGCAUGCGGGUUCGAGUCUCGUACGGAACG: no more than 0.5; GUUCCGUUGGCGUAAAGGUAAUGCGUCUCCCUCCUAAGGAGAAGACUGCGGGUUAGAGUCCCGUACGGAACG: 0.808.
